From PubChem BioAssay
HePTP inh: inhibitors of human HePTP phosphatase, primary screen, biochemical, absorbance, leukemia target; Tyrosine-protein phosphatase non-receptor type 7 (Homo sapiens), P35236; 110,000 tested, 0.64% active; recombinant HePTP phosphatase activity, OD absorbance; inhibition, % at 20 µM; AID 521, 2006; in the data active = inhibition above about 50%;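 note: plate controls were vehicle for no effect and reference inhibitor for full effect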
D1 mod: D1 CRE-luciferase signal change, two-sided – cell-based, HEK293 D1, dopamine EC30, D1 allosteric modulator project, primary screen; D(1A) dopamine receptor (Homo sapiens), P21728; dopamine EC30 potentiation; actives deviate in either direction; B-score at 10 µM; 58,000 tested, 5.9% active; AID 641, 2007;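 active = luminescence count or its row- and column-corrected plate score outside the 99.7% band of the plate's sample wells, on either side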
M1 antag: antagonists of rat M1 muscarinic receptor. Muscarinic acetylcholine receptor M1 (Rattus norvegicus), P08482. CHO-M1 cells, Fluo-4 calcium, ACh EC80 antagonist mode; active compounds read low. B-score at 10 µM. 64,000 tested, 3.4% active. AID 628, 2007;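 active = calcium fluorescence response, raw or row-and-column corrected B-score, differing from the plate sample mean either way at a set confidence level, mostly lower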
SF1 activator: activators of human SF-1, primary screen, cell-based, CHO-K1, Gal4-SF-1 LBD, luciferase luminescence; Steroidogenic factor 1 (Homo sapiens), Q13285; CHO-K1 Gal4-SF-1 LBD luciferase reporter; % increase over DMSO SF-1-specific signal; activation, % at 10 µM; 65,000 tested, 1.9% active;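 active = activation above the mean activation of all tested compounds plus 3 SD, cut at about 50% in these data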
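Assay system – CHO-K1 cells with Gal4–hSF-1 LBD chimera plus Gal4-driven luciferase · Quantity – 4,000 cells per well · Times – compound added 1 h post-seeding, 20 h exposure at 37 °C, 5% CO2 · Measured by – luciferase light emission · Benchmarks – DMSO and mock-transfected background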
M1 agonist: M1 muscarinic receptor agonists, primary screen, CHO-M1 cells, Fluo-4 calcium, agonist mode | Fluo-4 calcium fluorescence; active compounds read high | Muscarinic acetylcholine receptor M1 | B-score at 10 µM | 64,000 tested, 3% active;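 active = fluorescence rise, raw or as B-score row- and column-corrected plate score, outside the 99.7% band of its plate's samples, either direction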
RORa activator: activators of orphan receptor RORA, primary screen, cell-based, luminescence; Nuclear receptor ROR-alpha (Homo sapiens), P35398; 65,000 tested, 1.5% active; activation, % at 10 µM; CHO-K1 Gal4-RORA LBD luciferase reporter; percent increase over mock-subtracted basal signal;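 active = activation above the mean of all tested compounds plus 3 SD, cut at about 49% in these data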;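 note: 0% = DMSO-treated RORA cells and 100% = added signal equal to DMSO minus mock-transfected cells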
Target sequence (P35398 whole entry, looked up, the tested form may be a part): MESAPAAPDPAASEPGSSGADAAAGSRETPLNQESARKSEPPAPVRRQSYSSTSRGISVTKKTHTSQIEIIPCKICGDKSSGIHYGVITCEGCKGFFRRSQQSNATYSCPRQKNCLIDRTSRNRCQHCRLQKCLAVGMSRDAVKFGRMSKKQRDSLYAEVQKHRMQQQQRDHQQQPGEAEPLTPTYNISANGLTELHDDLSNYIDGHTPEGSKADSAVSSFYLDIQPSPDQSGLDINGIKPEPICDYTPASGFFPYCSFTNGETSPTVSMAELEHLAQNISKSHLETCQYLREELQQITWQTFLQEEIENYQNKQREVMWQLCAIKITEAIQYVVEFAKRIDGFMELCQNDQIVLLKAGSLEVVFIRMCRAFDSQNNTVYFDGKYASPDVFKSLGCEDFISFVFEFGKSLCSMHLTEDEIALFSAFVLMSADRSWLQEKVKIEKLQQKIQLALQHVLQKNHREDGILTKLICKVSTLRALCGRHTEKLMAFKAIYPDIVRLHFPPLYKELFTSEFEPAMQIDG
Active calls of the source: *; nt = not tested or not shown. This is a sample that favours compounds with a hit; in the whole collection about 8.2% have one here.

SMILES | HePTP inh | D1 mod | M1 antag | SF1 activator | M1 agonist | RORa activator
N#CC1=C(N)SC(N)=C(C#N)C1c1cccc(Oc2ccccc2)c1 | 14.4 | -1.39 | -0.151 | -19.7 | 2.02 | 11.6
Nc1nonc1C(=O)NCCNCc1cc(Br)ccc1OCc1ccccc1F | -2.1 | -3.3* | -0.994 | -45.9 | 2.84* | -37.8
N#Cc1ccccc1Cn1c(=O)n(-c2ccc(CC(=O)NCc3ccco3)cc2)c(=O)c2sccc21 | 8.4 | -0.216 | 0.212 | -19.0 | -0.00987 | 7.5
CCN(CC)C(=O)Oc1ccc2c(=O)c(-c3ccccc3)coc2c1 | -1.7 | -1.77 | -0.345 | 8.3 | -1.35 | 82.4*
O=C1Nc2cc(Cl)cnc2N2CCCC12 (stereo not given) | 1.7 | 0.0293 | -0.0344 | 20.0 | 13.2* | 9.2
CS(=O)(=O)N1CCN(c2nc3ccccc3s2)CC1 | 0.5 | -0.704 | -0.499 | 28.5 | 0.345 | 57.6*
C1=NC(c2ccccc2)C(c2ccccc2)=NN1 (stereo not given) | 0.9 | nt | nt | nt | nt | nt
CC(=O)NC(=O)c1ccccc1OCC(=O)c1ccc(Br)cc1 | 54.9* | nt | nt | nt | nt | nt
COc1ccc(/C=C(\NC(=O)c2ccc(Cl)cc2)C(=O)NCc2cccnc2)cc1OC | 2.8 | nt | nt | nt | nt | nt
CCOc1ccc(CCNC(=O)C2CCCN(C(=O)N(C)C)C2)cc1OCC (stereo not given) | -7.6 | -7.9* | 0.453 | -0.8 | -0.0175 | 0.5
Cc1ccccc1N(CC(N)=O)S(C)(=O)=O | 4.3 | 2.05 | 0.0354 | 5.1 | 0.558 | -9.4
CCCN(CCC)c1ccc(C2NC(=O)c3c(sc4c3CCN(C)C4)N2)cc1 (stereo not given) | 7.4 | nt | nt | nt | nt | nt
CCC1Oc2nc(SC)nnc2-c2ccccc2N1C(=O)c1ccccc1 (stereo not given) | 7.6 | nt | 0.31 | 49.7* | 1.23 | 54.0*
COCCN(CCOC)c1ncnc2c1cnn2-c1ccc(Cl)cc1 | 6.7 | nt | 0.421 | 32.7 | -0.155 | 55.0*
Cc1cc(C(=O)OCC(=O)N2C(C)CCCC2C)c(C)o1 (stereo not given) | 2.0 | -0.102 | 1.2 | 7.7 | -0.403 | -3.1
O=C(Nc1nccs1)c1ccc(Cl)s1 | 7.6 | -0.532 | 0.309 | 58.0* | 1.7 | 47.3
Cc1ccc(NC(=O)N(CCCN2CCOCC2)Cc2cc3cc4c(cc3[nH]c2=O)OCO4)cc1 | 7.9 | -0.287 | -0.698 | -2.2 | -0.161 | -2.8
Cc1cc(C)c2c(n1)sc1c(N3CCOCC3)ncnc12 | 4.2 | 2.83* | 0.317 | 20.6 | -0.847 | -10.4
COc1cc(-c2nc(-c3ccc(NC(=O)c4ccc5c(c4)OCO5)cc3)no2)cc(OC)c1OC | 13.7 | -1.28 | 0.18 | 10.8 | -0.219 | 26.6
C=CCc1ccccc1OCC(O)CN1CCN(c2ccccc2F)CC1 (stereo not given) | 6.2 | -4.6* | 0.125 | 6.4 | -0.583 | -4.7
CCOC(=O)N1CCN(CCC(=O)c2ccc(Cl)cc2)CC1 | 13.3 | -0.416 | -0.806* | -11.4 | 3.41* | 13.3
O=C(Nc1ccc(Cl)cc1)N1CCC(c2nc(-c3cccs3)no2)CC1 | 6.6 | -0.915 | 0.00768 | 6.0 | -2.47* | -1.1
CC(C)n1c(-c2ccc(N(C)C)cc2)nc2ccccc21 | -1.9 | -4.62* | -1.1 | 16.8 | -0.946 | 32.9
O=c1oc2cc(OCc3c(F)cccc3Cl)ccc2c2c1CCCC2 | -9.8 | nt | nt | nt | nt | nt
O=C(CSc1ncccn1)NCc1ccccc1Cl | 1.6 | -0.245 | 0.717 | 68.3* | 1.63 | 31.1
SMILES | HePTP inh | D1 mod | M1 antag | SF1 activator | M1 agonist | RORa activator
O=C(NS(=O)(=O)c1ccc(NC(=O)C2CCCO2)cc1)c1ccccc1 (stereo not given) | 6.3 | -0.18 | 0.124 | -13.6 | -0.24 | -2.7
CCOc1ccc(C(=O)N2CCN(C(=O)c3ccco3)CC2)cc1OCC | 3.4 | 1.9 | 0.127 | -8.0 | -0.941 | -8.1
COCC(=O)Nc1sc2c(c1C(=O)OC)CCCC2 | 2.3 | nt | 1.08 | 5.5 | -0.194 | -15.4
C=CCn1c(SCc2c(C)noc2C)nc2sc3c(c2c1=O)CCCCC3 | 4.6 | 1.22 | 0.58 | -6.9 | -0.858 | -13.5
Cc1ccc(-c2cc(C(=O)O)c3cc(Br)ccc3n2)o1 | 104.0* | nt | nt | nt | nt | nt
CCOC(=O)c1c(NC(=O)C2C3CCC(O3)C2C(=O)O)sc2c1CCC(CC)C2 (stereo not given) | 103.0* | nt | nt | nt | nt | nt
Cc1ccc(C(=O)Nc2ccc3c(c2)CCC3)o1 | 7.1 | -3.49 | 0.448 | 58.6* | 0.314 | 15.7
CCOC(=O)c1ccc2nc(NC(=O)c3ccco3)sc2c1 | nt | -4.84* | -1.22 | 14.2 | -0.892 | -14.0
COc1ccccc1NC(=O)c1ccc(Cl)c(S(=O)(=O)N2CCOCC2)c1 | -7.7 | 0.217 | 0.234 | -2.0 | -1.98 | -9.1
Cc1nc(-c2ccccc2)nc2[nH]c(=O)n(-c3ccccc3)c(=O)c12 | 6.3 | -0.0189 | 0.444 | 35.9 | -0.0308 | 60.3*
CCCCCn1c(NC2CCCCC2)nc2c1c(=O)[nH]c(=O)n2C | 0.1 | 5.68* | -0.0539 | -6.1 | 0.331 | -8.6
Clc1ccc(-n2nnnc2Sc2ncnc3sccc23)cc1 | -2.3 | -2.88* | -0.816 | -8.4 | -0.667 | -28.6
Cc1ccc(-c2csc3nnc(SCC(=O)NCc4ccc5c(c4)OCO5)n23)cc1 | -3.3 | 19.3* | -0.251 | -3.7 | 8.71* | 3.7
CCOC(=O)N1CCN(C(=O)Cn2c(C)cc3ccccc3c2=O)CC1 | 11.4 | 0.129 | 1.07 | -9.0 | -0.618 | -6.2
Cc1csc2ncc(C(=O)Nc3ccccc3F)c(=O)n12 | 7.8 | 1.17 | -1.79 | 49.7* | -0.06 | 39.6
CCCc1nnc(NC(=O)CCC(=O)O)s1 | 5.8 | nt | 0.726 | -11.0 | -0.151 | -4.8
CC(=O)N1CC2(C)CN(C(C)=O)CC(C)(C1)C2 | 2.4 | 0.74 | 1.09 | 9.9 | -0.332 | -21.3
O=C(Nc1nc2ccc3ccccc3c2s1)c1ccc(Cl)s1 | 104.2* | nt | nt | nt | nt | nt
NC(=O)c1cc(NC(=O)c2cccs2)c(Cl)cc1Cl | 3.7 | nt | nt | nt | nt | nt
OC1CCCCC1Sc1nc2ccccc2s1 (stereo not given) | 11.0 | 0.578 | 0.148 | 59.0* | -0.0603 | 30.1
CCOC(=O)c1c(C)n(C)c2ccc(OCC(O)CN3C(=O)c4ccccc4S3(=O)=O)cc12 (stereo not given) | nt | -0.0317 | -0.807 | 6.2 | 7.22* | -6.8
CCn1c(SCC(=O)N2CCCC2)nc2ccccc2c1=O | 6.4 | 0.641 | -0.228 | 4.9 | -0.381 | -8.4
C=CCc1ccccc1OCC(O)CN1CCN(c2ccccc2OC)CC1 (stereo not given) | 6.6 | -6.07* | -0.624 | -23.4 | 0.684 | -35.9
CCOC(=O)/C(C#N)=C/C1=Cc2c(OC)c3ccccc3n2C1=O | 9.1 | nt | nt | nt | nt | nt
O=S(=O)(c1ccccc1)c1nc(-c2ccco2)oc1NCc1cccnc1 | 1.0 | 4.89* | -0.489 | -1.5 | -0.275 | -10.1
COc1cccc(-c2cc(C(=O)N3CCCCCC3)no2)c1 | 11.2 | -4.85* | -0.672 | -2.8 | 0.837 | -19.8
Cc1cc(N2CCOCC2)nc2ccc(NC(=O)CCC(=O)N3CCC(C)CC3)cc12 | 18.4 | -0.43 | -0.232 | 0.6 | 0.896 | 17.1
CCOc1ccc2nc(NC(=O)C3CCN(S(=O)(=O)c4cnc[nH]4)CC3)sc2c1 | 7.9 | 0.551 | 0.0933 | -3.3 | 0.218 | -42.8
CC(C)[C@H](NC(=O)Nc1cccc(C(F)(F)F)c1)C(=O)O | 3.7 | -1.33 | 0.861 | 1.9 | 1.06 | -15.7
NC(=O)c1ccsc1NC(=O)c1cccs1 | 2.2 | 2.21 | 0.781 | 54.9* | 0.00218 | 67.6*
